Reference: ChEMBL document CHEMBL1123507, “Antipicornavirus activity of substituted phenoxybenzenes and phenoxypyridines” (J Med Chem, 1986)
Values after ≈ are worked out from the molar mass of the structure shown.

Assays:
Enterovirus [1] = test: Antiviral activity against rhinovirus RV-Hanks; format: functional
Procedure, shortened: (§1)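 HeLa monolayers were seeded at (1.0-1.3) × 10^5 cells/well, grown 24 h at 36 °C in 5% CO2 to 60–75% cover, then refed with maintenance medium (1-2% heat-inactivated FCS) containing two-fold serial compound dilutions made from a 200 μg/mL stock in Me2SO/medium, with final Me2SO ≤0.1%. Cells were challenged with 10-100 TCID50 virus, and CPE was read microscopically at 48 and 72 h. MIC50 was the lowest concentration giving ≥50% CPE reduction versus virus control. Cytotoxicity was the lowest concentration causing cell death, a growth change or a morphology change in uninfected cultures.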

Mengo virus = test: Antiviral activity against mengo; format: functional; settings: Cardiovirus A; procedure, shortened: as §1
Enterovirus [2] = test: Compound was evaluated for inhibition of rhinovirus RV-Hanks 75%; format: functional
Enterovirus [3] = test: Antiviral activity against rhinovirus RV-74; format: functional; procedure, shortened: as §1
Enterovirus [4] = test: Antiviral activity against rhinovirus RV-64; format: functional; procedure, shortened: as §1
Enterovirus [5] = test: Antiviral activity against rhinovirus RV-39; format: functional; procedure, shortened: as §1
Coxsackievirus [6] = test: Antiviral activity against coxsackie B4; format: functional; procedure, shortened: as §1
Enterovirus [7] = test: Antiviral activity against rhinovirus RV-8; format: functional; procedure, shortened: as §1
Enterovirus [8] = test: Antiviral activity against rhinovirus RV-5; format: functional; procedure, shortened: as §1
Coxsackievirus [9] = test: Antiviral activity against rhinovirus Coxsackie B3; format: functional; procedure, shortened: as §1
Coxsackievirus [10] = test: Ratio of the MIC50 of 6-(4-Nitro-phenoxy)-nicotinonitrile compared to compound obtained in the same test for coxsackie A21; format: functional
Procedure, shortened: (§2)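 Relative activity was calculated as the MIC50 of the positive control 5-cyano-2-(4-nitrophenoxy)pyridine divided by the MIC50 of the test compound. Both were measured in parallel in the same HeLa CPE test (48/72 h microscopic reading) against RV-1A, RV-2 or coxsackievirus A21.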

Enterovirus [11] = test: Compound was evaluated for inhibition of rhinovirus RV-Hanks at a dose of 50 ug/mL by < 50%; format: functional
Enterovirus [12] = test: Antiviral activity against rhinovirus RV-9; format: functional; procedure, shortened: as §1
Enterovirus [13] = test: Antiviral activity against rhinovirus RV-21; format: functional
Procedure, shortened: (§3)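 HeLa monolayers (1.0-1.3×10^5 cells/well, grown 24 h at 36 °C to 60-75% cover) refed with maintenance E-MEM (1-2% heat-inactivated FCS) holding two-fold serial dilutions from a 200 μg/mL DMSO stock (final DMSO ≤0.1%). Challenged with 10-100 TCID50 virus, 36 °C, 5% CO2. CPE read microscopically at 48 and 72 h. MIC50 is the lowest concentration cutting CPE ≥50% vs virus control.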

Enterovirus [14] = test: Antiviral activity against rhinovirus RV-55; format: functional; procedure, shortened: as §1
Enterovirus C = test: Antiviral activity against Poliovirus type 2; format: functional; procedure, shortened: as §3
Enterovirus [15] = test: Antiviral activity against rhinovirus RV-14; format: functional; procedure, shortened: as §1
Enterovirus [16] = test: Ratio of the MIC50 of 6-(4-Nitro-phenoxy)-nicotinonitrile compared to compound obtained in the same test for Rhinovirus (RV)-1A; format: functional; procedure, shortened: as §2
HeLa = test: Cytotoxicity concentration in HeLa cells; format: cell-based; settings: human; procedure, shortened: as §1
Echovirus = test: Antiviral activity against Echo 12; format: functional; procedure, shortened: as §1
Enterovirus [17] = test: Antiviral activity against rhinovirus RV-49; format: functional; procedure, shortened: as §1
Enterovirus [18] = test: Antiviral activity against rhinovirus RV-1B; format: functional; procedure, shortened: as §1
Enterovirus [19] = test: Antiviral activity against rhinovirus RV-33; format: functional; procedure, shortened: as §1
Coxsackievirus [20] = test: Lowest concentration to reduce viral effect by 50% or more against coxsackie virus A21; format: functional; procedure, shortened: as §1
Enterovirus [21] = test: Antiviral activity against rhinovirus RV-10; format: functional; procedure, shortened: as §1
Enterovirus [22] = test: Antiviral activity against rhinovirus RV-44; format: functional; procedure, shortened: as §1
Enterovirus [23] = test: Ratio of the MIC50 of 6-(4-Nitro-phenoxy)-nicotinonitrile compared to compound obtained in the same test for Rhinovirus (RV)-2; format: functional; procedure, shortened: as §2
Enterovirus [24] = test: Lowest concentration to reduce viral effect by 50% or more against Rhinovirus (RV)-2; format: functional; procedure, shortened: as §1
Enterovirus [25] = test: Antiviral activity against rhinovirus RV-4; format: functional; procedure, shortened: as §1
Enterovirus [26] = test: Antiviral activity against rhinovirus RV-32; format: functional; procedure, shortened: as §1
Enterovirus [27] = test: Antiviral activity against rhinovirus RV-68; format: functional; procedure, shortened: as §1
Enterovirus [28] = test: Lowest concentration to reduce viral effect by 50% or more against Rhinovirus (RV)-1A; format: functional; procedure, shortened: as §1
Enterovirus [29] = test: Antiviral activity against rhinovirus RV-13; format: functional; procedure, shortened: as §1
Enterovirus [30] = test: Antiviral activity against rhinovirus RV-29; format: functional; procedure, shortened: as §1

CS(=O)(=O)c1ccc(Oc2ccc(Cl)c(Cl)c2)nc1
MIC (Enterovirus [1]): 31 µM (≈ 9.86 µg/mL)
MIC (Mengo virus): > 16 µM
Inhibition (Enterovirus [2]): 65%
MIC (Enterovirus [3]): 7.9 µM (≈ 2.51 µg/mL)
MIC (Enterovirus [4]): 0.94 µM (≈ 0.299 µg/mL)
MIC (Enterovirus [5]): 20 µM (≈ 6.36 µg/mL)
MIC (Coxsackievirus [6]): 39 µM (≈ 12.4 µg/mL)
MIC (Enterovirus [7]): > 39 µM
MIC (Enterovirus [8]): > 39 µM
MIC (Coxsackievirus [9]): > 7.9 µM
Relative activity (Coxsackievirus [10]): 0.65
inhibition at 50 µg/mL (Enterovirus [11]): 25%
MIC (Enterovirus [12]): 31 µM (≈ 9.86 µg/mL)
MIC (Enterovirus [13]): 31 µM (≈ 9.86 µg/mL)
MIC (Enterovirus [14]): < 2 µM
MIC (Enterovirus C): > 39 µM
MIC (Enterovirus [15]): > 31 µM
Relative activity (Enterovirus [16]): 10.4
Toxicity (HeLa): 157 µM
MIC (Echovirus): < 4.1 µM
MIC (Enterovirus [17]): < 2 µM
MIC (Enterovirus [18]): < 0.94 µM
MIC (Enterovirus [19]): 2 µM (≈ 0.636 µg/mL)
MIC50 (Coxsackievirus [20]): 20 µM (≈ 6.36 µg/mL)
MIC (Enterovirus [21]): < 4.1 µM
MIC (Enterovirus [22]): 16 µM (≈ 5.09 µg/mL)
Relative activity (Enterovirus [23]): 10.4
MIC50 (Enterovirus [24]): 2 µM (≈ 0.636 µg/mL)
MIC (Enterovirus [25]): 79 µM (≈ 25.1 µg/mL)
MIC (Enterovirus [26]): 4.1 µM (≈ 1.3 µg/mL)
MIC (Enterovirus [27]): > 31 µM
MIC50 (Enterovirus [28]): 1 µM (≈ 0.318 µg/mL)
MIC (Enterovirus [29]): > 16 µM
MIC (Enterovirus [30]): 4.1 µM (≈ 1.3 µg/mL)
